# SENP6 inh = blocks the human protease SENP6. Q9GZR1. Recombinant SENP6 catalytic domain, aminoluciferin luminescence. inhibition, % at 10 µM. 330,000 tested, 1.8% active;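 active = inhibition above about 50% at the single tested dose, limit read from the data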
# Target sequence (Q9GZR1 628-1112 limits assumed): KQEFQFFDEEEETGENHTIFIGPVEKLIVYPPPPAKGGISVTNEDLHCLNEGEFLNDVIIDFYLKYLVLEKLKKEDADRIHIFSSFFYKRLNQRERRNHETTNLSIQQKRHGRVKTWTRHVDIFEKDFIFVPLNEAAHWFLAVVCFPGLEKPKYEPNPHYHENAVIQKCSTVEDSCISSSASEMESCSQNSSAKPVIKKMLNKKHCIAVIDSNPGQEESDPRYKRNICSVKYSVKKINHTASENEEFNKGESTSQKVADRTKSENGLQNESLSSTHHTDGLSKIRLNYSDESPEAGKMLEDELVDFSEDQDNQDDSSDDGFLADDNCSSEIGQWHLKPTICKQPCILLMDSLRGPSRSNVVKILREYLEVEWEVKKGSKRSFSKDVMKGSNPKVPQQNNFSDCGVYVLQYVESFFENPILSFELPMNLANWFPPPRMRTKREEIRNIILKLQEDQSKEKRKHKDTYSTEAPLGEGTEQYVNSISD
# SENP8 block-1 = inhibitors of human SENP8 protease | purified SENP8, Z-RLRGG-aminoluciferin cleavage, luminescence | Q96LD8 | inhibition, % at 10 µM | AID 2540 | 330,000 tested, 1.2% active; in the data active = inhibition above about 50%
# SENP1 FRET inh = inhibitors of human SENP1 SUMO protease catalytic domain. Q9P0U3. recombinant SENP1 catalytic domain, CyPet-SUMO1-YPet FRET cleavage. inhibition, % at 10 µM. 360,000 tested, 0.21% active. AID 624204;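 active = inhibition at least 30% at 10 µM, raw YFP signal under a set limit, fluorescence ratio 0.5 to 1.5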
#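 Assay system – human recombinant His6-tagged SENP1 catalytic domain enzyme · Input – SENP1 enzyme, 20 pM final · Buffer or medium – Tris pH 8 buffer plus EDTA, NaCl, BME, BSA, NP40, catalase · Schedule – 50 min reaction at room temperature · Technique – FRET read of cyan and yellow fluorescence · Control set – no-enzyme wells low, DMSO-plus-enzyme wells high control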
# SENP7 inh = inhibitors of human SENP7 protease. Q9BQF6. recombinant SENP7, Z-RLRGG-aminoluciferin luminescence, 40 min. inhibition, % at 5 µM. 330,000 tested, 1.5% active;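 active = inhibition above about 50% at the single test dose, limit read from the data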
# SENP8 block-2 = inhibitors of human SENP8 protease. Q96LD8. recombinant SENP8, Nedd8 substrate fluorescence. inhibition, % at 20 µM. 360,000 tested, 0.64% active. AID 602440; in the data active = inhibition mostly above about 40%, no sharp cut-off; inactive = mostly below about 27%
# Platelet DG rel = modulates dense granule release in human platelets. human platelet-rich plasma, SFLLRN dense granule ATP release, luminescence. inhibition, %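 (compounds screened at 7.5 µM in platelet-rich plasma)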. 300,000 tested, 0.22% active;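 active = mean replicate score, as percent of positive control, at or above 50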
# Numbers stand for hits; . = inactive; / = not tested or not shown. Sampled rows, rich in hits. Any-hit rate of the full collection: about 2.6%.
SMILES,SENP6 inh,SENP8 block-1,SENP1 FRET inh,SENP7 inh,SENP8 block-2,Platelet DG rel
CCOC(=O)c1[nH]c2cc(OC)c(OC)cc2c1N,.,.,.,.,.,.
CCCCN1/C(=C/c2ccc3ccccc3[n+]2CC)Sc2ccccc21,.,.,70.1,.,.,.
Cc1cccc(N/N=C/c2ccc(O)c(O)c2O)c1,.,.,.,.,67,.
CN(C)c1ncnc2c1nnn2C1OC(CO)C(O)C1O (centres undefined),/,/,.,/,.,/
O=C1c2ccccc2-c2onc3ccc(N4CCCC4)c1c23,/,/,.,/,81,.
C/C(=N/Nc1ccc(C(=O)c2c(C)cc3ccccn23)cc1[N+](=O)[O-])c1ccc(O)cc1,/,/,.,/,50,/
CN1C(=O)/C(=C/c2cn(CC(=O)N3CCCCC3)c3ccccc23)c2ccccc21,.,.,/,.,/,54.5
O=C1C(=O)c2c(C(=O)c3ccccc3)coc2-c2ccccc21,.,.,.,.,60.6,.
Cc1ccc(NS(=O)(=O)c2ccccc2)c2c1CC(C)(C)O2,.,.,.,.,.,.
CC1(C)Cc2c(c(-c3ccco3)nc3sc4c(NCCN5CCOCC5)ncnc4c23)CO1,.,.,.,.,.,.
CC1=NN(c2ccccc2)C(=O)/C1=C\c1c(C)[nH]n(-c2ccccc2)c1=O,.,.,.,.,42,.
Cn1cccc1/C=C1\SC(=Nc2cccc(O)c2)NC1=O,77.8,54.3,.,52.2,.,.
CCNc1nc(Oc2ccc(=O)n(C)n2)nc(N2CCOCC2)n1,.,.,.,.,.,.
CC(=O)N(/N=C1\Sc2ccccc2C1=O)c1ccccc1,/,/,.,/,73.8,/
CC(C)n1cnc2cc(NCc3ccccn3)ccc21,.,.,.,.,.,.
COC(=O)c1c[nH]c2c1-c1cc(C(=O)OCc3ccccc3)n(S(=O)(=O)c3ccc(C)cc3)c1C(=O)C2=O,/,/,.,/,105,/
Cc1ccsc1/C=N\NC(=O)c1n[nH]c2c1CCC2,92,85,.,93,.,.
CCCCn1c(=O)n(CC(=O)Nc2ccc(C)c(Cl)c2)c(=O)c2c1ncn2Cc1ccco1,.,.,.,.,.,.
S=C(c1ccc2c(c1)OCO2)N1CCCCCC1,.,.,.,.,.,.
CCNc1ccc2noc3c2c1C(=O)c1ccccc1-3,.,.,.,.,42,.
CCN1CCc2c(sc(NC(=O)C3COc4ccccc4O3)c2C(N)=O)C1 (centres undefined),.,.,.,.,.,.
Fc1ccccc1-c1nc2ccccc2[nH]1,74.1,62.8,.,75.9,.,.
CCCc1cc(C(=O)Nc2cccc(C(C)=O)c2)no1,.,.,.,.,.,.
Cc1cccc2sc(NNC(=O)c3cc(=O)c4ccccc4o3)nc12,98.3,96.0,.,88.7,.,.
Nc1ccc(C(=O)N/N=C/c2cn(Cc3ccccc3F)c3ccccc23)cc1,.,.,.,.,.,.
SMILES,SENP6 inh,SENP8 block-1,SENP1 FRET inh,SENP7 inh,SENP8 block-2,Platelet DG rel
O=C1c2ccccc2-c2onc3ccc(NCc4ccco4)c1c23,64,.,.,.,100,.
Cc1ccc(/C=C/C2=NN(Cc3ccccc3)C(=O)CC2)cc1,.,.,.,.,.,.
Fc1ccc(-c2nc(-c3cccs3)no2)cc1,95,86,.,94,.,.
CCOc1ccc2noc3c2c1C(=O)c1ccccc1-3,79,.,.,.,70,.
CC1(C)CC(N2CCC(=O)NC2=S)CC(C)(C)N1,.,.,.,.,.,68.8
COC(=O)CCC(=O)OC1(C)C(=O)C2=CN(CCN3CCOCC3)C(c3ccc(OC)cc3)=CC2=C(Br)C1=O (centres undefined),52.0,.,/,.,/,.
CCCN1CCC(=O)N(CCSc2ccc(C)cc2)CC1,.,.,.,.,.,.
COc1cccc(C(=O)Nc2cc3c(cc2Cl)OCCCO3)c1,51,.,.,.,.,.
COc1ccc(NC(=O)c2sc(SCc3ccccc3)nc2N)cc1,.,.,.,.,.,.
COc1ccc(-c2nnc(SCc3ccccc3F)o2)cc1OC,.,.,.,.,.,.
O=C(O)C1(c2ccccc2)CCN(S(=O)(=O)c2ccc(Cl)s2)CC1,.,.,.,.,.,.
CCc1ccc2c(c1)c(N=NC1=NC(=O)CS1)c(O)n2CC,.,.,.,.,42,.
CCc1nc2ccc(C(=O)NC3CCN(C)CC3)cn2c1N(C)CCC(C)C,/,/,.,/,.,/

# Screens (PubChem)
